ABHD5-PLIN5 inh – ABHD5-PLIN5 interaction inhibitors, primary screen, cell lysate, split luciferase complementation, luminescence; Perilipin-5 (Homo sapiens) + 1-acylglycerol-3-phosphate O-acyltransferase ABHD5 (Homo …; Split G. princeps luciferase complementation, 4 h; hit rate 0.78% among 360,000; inhibition, % at 4 µM;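 active = inhibition above the mean inhibition across every tested compound plus 3 SD, cut at about 22% in these data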
MC4R antagonist – MC4R antagonists of cAMP signaling, primary screen, cell-based, TR-FRET, antagonist arm of biased-ligand search; MC4R-expressing cells, MTII-stimulated cAMP, LANCE TR-FRET; inhibition, % at 6.5 µM; hit rate 0.48% among 360,000;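 active = inhibition above its plate's cutoff, the mean of tested wells on that plate plus 3 SD, cut at about 29% in these data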
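Assay system: U2OS cells stably expressing human melanocortin 4 receptor (MC4R) / Dosing: 6.5 µM / Timing: compound 30 min, challenge 1 h, detection 1 h / Measured by: Eu-cAMP/anti-cAMP TR-FRET, emission 671 nm / Replicates: singlicate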
B2AR ag – beta2AR agonists driving receptor internalization, primary screen, cell-based, FAP fluorogen, flow cytometry; Beta-2 adrenergic receptor (Homo sapiens), P07550; Am2.2-beta2AR cells; response, % (concentration not given with the values); hit rate 0.43% among 340,000; AID 504454, 2011;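 active = response above a set limit, near 3 SD of response in nonfluorescent compounds, cut at about 42% in these data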
Target sequence (P07550 whole entry, looked up): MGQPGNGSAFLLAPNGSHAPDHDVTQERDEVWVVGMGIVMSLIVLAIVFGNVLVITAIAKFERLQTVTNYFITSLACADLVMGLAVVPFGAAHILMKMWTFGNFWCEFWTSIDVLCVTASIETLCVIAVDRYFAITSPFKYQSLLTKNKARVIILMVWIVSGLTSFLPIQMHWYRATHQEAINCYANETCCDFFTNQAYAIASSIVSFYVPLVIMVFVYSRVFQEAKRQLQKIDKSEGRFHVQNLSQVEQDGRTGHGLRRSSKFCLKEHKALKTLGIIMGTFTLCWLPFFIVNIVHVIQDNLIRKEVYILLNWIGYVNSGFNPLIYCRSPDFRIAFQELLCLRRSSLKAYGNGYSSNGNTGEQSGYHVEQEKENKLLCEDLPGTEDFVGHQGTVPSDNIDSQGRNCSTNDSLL
PfG6PD inh – PfG6PD enzyme inhibitors, primary screen, biochemical, fluorescence intensity, uHTS; PfGluPho enzyme, NADPH resazurin-diaphorase fluorescence; glucose-6-phosphate dehydrogenase-6-phosphogluconolactonase (Plasmodium falciparum 3D7); inhibition, % at 20 µM; hit rate 0.78% among 350,000;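 active = inhibition reaching at least a set limit at 20 µM in the primary screen, cut at about 59% in these data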
MC4R ag barr – MC4R agonists recruiting beta-arrestin, primary screen, cell-based, luminescence, agonist arm of biased-ligand search; Melanocortin receptor 4 (Homo sapiens), P32245; U2OS MC4R beta-arrestin complementation; percent of melanotan II response, DMSO zero; activation, % at 8.9 µM; hit rate 0.98% among 360,000; AID 540308, 2011;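 active = activation above a per-plate cutoff, the mean activation of sample wells on that plate plus 3 SD, cut at about 8% in these data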
ABHD5 PLIN5 conf – ABHD5-PLIN5 interaction inhibitors, confirmation, biochemical, luminescence; shares compounds with ABHD5-PLIN5 inh; inhibition, % at 4 µM; hit rate 67% among 2,200; AID 651612, 2012; in the data active = inhibition above about 23%
HNF4 counter – HNF4 dimerization inhibitors, counter-screen for ABHD5-PLIN5 interaction inhibitor project, biochemical, split-luciferase complementation, luminescence; inhibition, % at 4 µM; hit rate 77% among 2,200; AID 651674, 2012; shares compounds with ABHD5-PLIN5 inh;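 active = mean inhibition across replicate wells exceeding the computed hit threshold, cut at about 13% in these data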;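 note: light from luciferase halves that rejoin when HNF4 fusion proteins dimerize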
Of the large screens only hits and unclear results are named; the others gave an inactive call (follow-up assays come after a bar, where shown). This is a sample that favours compounds with a hit; in the whole collection about 3% have one here.

NC(=O)C1=C[C@H](c2coc3ccccc3c2=O)C[C@H](OCCCCO)O1	ABHD5-PLIN5 inh 23 | ABHD5 PLIN5 conf inactive | HNF4 counter inactive
COc1ccc2[nH]c(=O)c(C(c3nnnn3C(C)(C)C)N(Cc3ccco3)CC3CCCO3)cc2c1 (configuration not stated)	ABHD5-PLIN5 inh 24.4 | ABHD5 PLIN5 conf 28.3 | HNF4 counter 71.9
O=[N+]([O-])c1ccccc1S(=O)(=O)Nc1ccc(S(=O)(=O)N2CCCC2)cc1	ABHD5-PLIN5 inh 33.2 | ABHD5 PLIN5 conf 34.5 | HNF4 counter 47.9
CCN(Cc1ccccc1)C(=O)CSc1nc(C)cc(=O)[nH]1	none
CC1(C(=O)NCc2ccc(C(F)(F)F)cc2)CCN1Cc1ccc(-c2ccccc2)o1 (configuration not stated)	ABHD5-PLIN5 inh 30.7 (no result: B2AR ag, PfG6PD inh) | ABHD5 PLIN5 conf inactive | HNF4 counter 25.2
COc1ccccc1C1CC(c2cccs2)=Nc2ccccc2S1 (configuration not stated)	ABHD5-PLIN5 inh 45 | ABHD5 PLIN5 conf inactive | HNF4 counter inactive
CCOc1cc(/C=C\c2[nH]c(=O)[nH]c(=O)c2[N+](=O)[O-])ccc1OC(C)CC (configuration not stated)	none (no result: ABHD5-PLIN5 inh, MC4R antagonist, B2AR ag, MC4R ag barr)
O=C1OC(/C(=C\Nc2ccc(F)cc2F)[N+](=O)[O-])c2ccccc21 (configuration not stated)	ABHD5-PLIN5 inh 54 | ABHD5 PLIN5 conf 25 | HNF4 counter 61
Cc1ccc(S(=O)(=O)NCc2ccccc2)cc1C(=O)NCC(C)(C)N1CCOCC1	none
COc1ccc(Sc2nnc(-c3ccccc3)cc2C#N)cc1	none
Cc1ccc(OCC(=O)Nc2ccccc2C(N)=O)cc1	none
CCOc1cc(/C=C2\C(=O)N(Cc3ccco3)C(C)=C2C(=O)OC)ccc1O	ABHD5-PLIN5 inh 51.6 | ABHD5 PLIN5 conf 36.6 | HNF4 counter 62.5
Cn1nnc(NC(=S)NC(=O)/C=C/c2ccco2)n1	ABHD5-PLIN5 inh 24 | ABHD5 PLIN5 conf inactive | HNF4 counter inactive
O=C(/C=C/c1ccccc1Cl)c1cccnc1	ABHD5-PLIN5 inh 71.3 | ABHD5 PLIN5 conf 99.8 | HNF4 counter 102.2
O=C(/C=C/c1ccc([N+](=O)[O-])cc1)c1ccccc(=O)c1O	ABHD5-PLIN5 inh 65.8 | ABHD5 PLIN5 conf 98.4 | HNF4 counter 90.7
COc1ccccc1OCc1nnc(SCC(=O)NCc2ccco2)n1Cc1ccco1	ABHD5-PLIN5 inh 31.4 | ABHD5 PLIN5 conf 48.0 | HNF4 counter 34.2
Cc1cccc(/C=C(\c2nc3ccccc3[nH]2)S(=O)(=O)c2ccccc2)c1	ABHD5-PLIN5 inh 42.5 | ABHD5 PLIN5 conf 84.5 | HNF4 counter 67.5
O=C(CSc1cccc2cccnc12)N/N=C/c1ccc(O)cc1	none
COc1ccc(/C=C/C(=O)c2c(O)ccc3c(C)cc(=O)oc23)cc1	ABHD5-PLIN5 inh 47 | ABHD5 PLIN5 conf 65 | HNF4 counter 55
CC(=O)Nc1ccc(C(=O)/C=C/c2ccco2)cc1	ABHD5-PLIN5 inh 29.1 | ABHD5 PLIN5 conf 51.8 | HNF4 counter 57.0
O=c1oc2c(CN3CCCCC3)c(O)ccc2cc1-c1nc2ccccc2[nH]1	none
CCOC(=O)c1c(N)n(-c2ccc(N)cc2)c2nc3ccccc3nc12	none
Cc1nc(C(N)=O)nc2ccccc12	none
CC(=O)Nc1sc(N)nc1-c1ccccc1	none
O=C(NCc1ccccc1)C(=O)NCC1OCCN1C(=O)c1ccc(Cl)cc1 (configuration not stated)	none
CCCNC(=O)C1(C)CCN(Cc2cccc(OC(=O)c3ccccc3)c2)C1 (configuration not stated)	none (no result: B2AR ag, PfG6PD inh)
O=C(COc1ccc2ccccc2c1)Nc1cccc2cccnc12	none
Cc1ccc(-c2csc(NC(=S)NC(=O)c3cccs3)n2)cc1	none
COc1cccc(/C=C/c2[nH]c(=O)[nH]c(=O)c2[N+](=O)[O-])c1O	ABHD5-PLIN5 inh 32.4 | ABHD5 PLIN5 conf 78.1 | HNF4 counter 79.8
O=C(/C=C/c1ccc(Cl)cc1)c1cccnc1	ABHD5-PLIN5 inh 79.6 | ABHD5 PLIN5 conf 96.0 | HNF4 counter 100.4
COc1cccc(C=C(C(C)=O)C(=O)c2ccccc2)c1	ABHD5-PLIN5 inh 77 (no result: MC4R antagonist, B2AR ag, PfG6PD inh, MC4R ag barr) | ABHD5 PLIN5 conf 87 | HNF4 counter 80
O=C(/C=C/c1ccc(OCc2ccccc2)c(OCc2ccccc2)c1)c1cccnc1	ABHD5-PLIN5 inh 26.1 | ABHD5 PLIN5 conf 87.1 | HNF4 counter 77.8
O=c1[nH]c(/C=C/c2ccccc2Cl)c([N+](=O)[O-])c(=O)[nH]1	ABHD5-PLIN5 inh 39.0 | ABHD5 PLIN5 conf 71.2 | HNF4 counter 61.4
COc1ccc(S(=O)(=O)N2CCOCC2)cc1C(=O)N(C)Cc1ccco1	none
O=[S@]1Oc2ccccc2-c2ccccc21	ABHD5-PLIN5 inh 25 | ABHD5 PLIN5 conf 83 | HNF4 counter 99
O=C(NC(=S)Nc1ccc(NC(=O)c2cccs2)cc1)c1ccco1	none
O=C1S/C(=C/c2ccc(N3CCOCC3)o2)C(=O)N1Cc1c(F)cccc1Cl	ABHD5-PLIN5 inh 25 | ABHD5 PLIN5 conf 23 | HNF4 counter 36
CCN(CC(=O)Nc1c(F)cccc1F)C(=O)c1csc2c1CCCC2	none
O=C(NCc1cccnc1)c1ccc(-c2ccc(Cl)cc2)o1	none
O=C(/C=C\c1ccco1)c1ccc(NC(=O)c2ccco2)cc1	ABHD5-PLIN5 inh 25.4 | ABHD5 PLIN5 conf 49.2 | HNF4 counter 47.0
O=C(CN1CCOCC1)NCc1cc([N+](=O)[O-])ccc1O	none
CCCN1CCN(C(=O)c2oc3c(Cl)cccc3c2C)CC1	none
O=C(CN1CCN(c2ccccc2)CC1)N1CCc2ccccc21	none
Cc1ccc(S(=O)(=O)N2CCN(C(=O)CCC(=O)Nc3ccc(Br)c(C)c3)CC2)cc1	none
COCCOC(=O)C1=C(C)NC(=O)NC1c1cn(-c2ccccc2)nc1-c1cccs1 (configuration not stated)	none
O=C(COc1ccc2ccccc2c1Br)N1CCCCC1	none

Compound activity from PubChem.
